Exocytosis inh – LAMP-1 surface exposure blockers, TALL-104 cells – cell-based, flow cytometry, MLPCN library, primary screen; TALL-104 LAMP-1 surface exposure; cells stimulated with thapsigargin and PMA; inhibition, % at 10 µM; 360,000 tested, 0.66% active; AID 651702, 2012;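 active = inhibition above about 55%, limit read from the data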
ABCB6 inh 2 – ABCB6 transporter inhibitors, primary screen, K562-ABCB6 cells, flow cytometry, MLPCN library; ATP-binding cassette sub-family B member 6 (Homo sapiens), Q9NP58; fluorescence ratio to DMSO, % at 10 µM; K562-ABCB6 porphyrin accumulation, 1 h; hits give low values; AID 602162, 2011; 360,000 tested, 0.19% active;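 active = fluorescence ratio to DMSO below 75%, the collection mean minus 3 SD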;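 also: signal is porphyrin accumulated inside mitochondria; lower ratio means ABCB6 inhibition with less porphyrin fluorescence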
MC4R ag barr – MC4R agonists recruiting beta-arrestin, primary screen, cell-based, luminescence, agonist arm of biased-ligand search; U2OS MC4R beta-arrestin complementation; percent of melanotan II response, DMSO zero; activation, % at 8.9 µM; 360,000 tested, 0.98% active; AID 540308, 2011;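 active = activation above a per-plate cutoff, the mean activation of sample wells on that plate plus 3 SD, cut at about 8% in these data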
Target sequence (P32245 whole entry, looked up): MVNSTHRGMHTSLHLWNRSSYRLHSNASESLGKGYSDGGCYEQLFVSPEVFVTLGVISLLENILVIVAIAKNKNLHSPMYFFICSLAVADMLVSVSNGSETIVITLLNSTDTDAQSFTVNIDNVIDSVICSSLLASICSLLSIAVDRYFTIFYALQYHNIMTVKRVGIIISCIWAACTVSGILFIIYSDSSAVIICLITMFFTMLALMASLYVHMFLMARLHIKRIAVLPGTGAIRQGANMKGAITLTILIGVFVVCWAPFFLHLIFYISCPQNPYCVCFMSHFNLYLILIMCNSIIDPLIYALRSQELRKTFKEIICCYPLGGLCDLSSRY
MC4R antagonist – MC4R antagonists of cAMP signaling, primary screen, cell-based, TR-FRET, antagonist arm of biased-ligand search. Melanocortin receptor 4 (Homo sapiens), P32245. MC4R-expressing cells, MTII-stimulated cAMP, LANCE TR-FRET. inhibition, % at 6.5 µM. 360,000 tested, 0.48% active;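 active = inhibition above its plate's cutoff, the mean of tested wells on that plate plus 3 SD, cut at about 29% in these data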
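Assay system: human MC4R-expressing U2OS cells; reagent: Melanotan II stimulation of cells; dosing: 6.5 µM single dose; timing: compound 30 min, challenge 1 h, detection 1 h; signal: TR-FRET cAMP assay; replicates: one well per compound, no replicates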
hiPSC survival – enhancers of single-cell hiPSC survival, primary screen, ATPlite luminescence; 100% = ROCK inhibitor wells, 0% = DMSO; survival enhancement, % at 20 µM; 360,000 tested, 0.044% active; in the data active = survival enhancement above about 18%;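 also: cells exposed to compounds for 16 hours before the ATP read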
TbMetRS inhib – T. brucei MetRS inhibitors, primary screen, biochemical, luminescence. purified T. brucei MetRS, ATP depletion, Kinase-Glo luminescence. inhibition, % at 11.9 µM. 360,000 tested, 0.4% active. AID 624268, 2012;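 active = inhibition above a per-plate cutoff of the control wells' mean inhibition plus 3 SD, cut at about 5.5% in these data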
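Test system: purified T. brucei MetRS enzyme. Also added: ATP, methionine and E. coli bulk tRNA substrates. Compound: 11.9 µM single point. Schedule: 15 min enzyme-compound preincubation, 2 h reaction, 10 min detection, 25 °C. Signal: luciferase luminescence of residual ATP, Kinase-Glo. Evaluation: percent inhibition versus plate control medians. Controls: DMSO wells, low control.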
Tb MetRS conf – T. brucei MetRS inhibitors, confirmation, biochemical, luminescence; 1,400 tested, 93% active; inhibition, % at 11.9 µM; shares compounds with TbMetRS inhib; T. brucei MetRS enzyme, luminescence (ATP depletion); in the data active = inhibition above about 7%
Jurkat tox – Jurkat T cell cytotoxicity, cytotoxicity control for T. brucei MetRS inhibitor project, luminescence, high throughput; shares compounds with TbMetRS inhib; Jurkat cells viability, ATP luminescence; inhibition, % at 8.3 µM; 1,400 tested, 12% active; AID 624413, 2012; in the data active = inhibition above about 15%
TbMetRS FP orth – T. brucei MetRS inhibitors, orthogonal assay for T. brucei MetRS inhibitor project, biochemical, fluorescence polarization | shares compounds with TbMetRS inhib | purified T. brucei MetRS | inhibition, % at 11.9 µM | 1,400 tested, 44% active | AID 651607, 2012; in the data active = inhibition above about 17%
A number is an active result; 0 = inactive; - = not tested or not shown. An excerpt weighted towards active compounds, which were near 2.6% of everything screened.

SMILES	Exocytosis inh	ABCB6 inh 2	MC4R ag barr	MC4R antagonist	hiPSC survival	TbMetRS inhib	Tb MetRS conf	Jurkat tox	TbMetRS FP orth
Cn1nc(-c2ccccn2)nc2c(=O)n(C)c(=O)nc1-2	0	0	0	0	0	31	31	66	0
S=C(Nc1ccccc1)Nc1nc2ccccc2n1CCOc1ccccc1	0	0	0	0	0	18	0	0	0
Clc1ccc2[nH]c3c(c2c1)CCc1cn[nH]c1-3	0	-	0	0	0	32	28	0	100
COc1cccc(C(c2c(C)[nH]n(-c3ccccc3)c2=O)c2c(C)[nH]n(-c3ccccc3)c2=O)c1OC	0	0	0	0	0	7.7	0	19	0
O=C(Nc1cc(Cl)ccc1F)c1ccc(-n2cncn2)c([N+](=O)[O-])c1	0	0	0	0	0	22	58	0	21
O=C(NNC(=O)c1ccccc1Cl)c1ccc(-n2cncn2)c([N+](=O)[O-])c1	0	0	0	0	0	7.8	33	0	0
Cc1ccc(NC(=O)Cn2cnc3ccccc32)cc1C	0	0	0	0	0	0	-	-	-
CC(=O)c1cccc(NC(=O)C(C)N(C)CC(=O)Nc2ccc(Cl)cc2)c1 (centres undefined)	0	0	0	0	0	35.0	52.7	0	24.8
O=C(Nc1cccc(-c2nc3ccccc3[nH]2)c1)c1ccco1	0	0	0	0	0	5.7	8.8	0	0
COc1cccc(CNc2ccc([N+](=O)[O-])cc2Cl)c1O	0	0	0	0	0	17	18	0	0
CC(C)OCCCNc1ncnc2c1[nH]c1ccccc12	0	0	0	0	0	74	87	38	64
O=C(CN1C2=NCCN2c2ccccc21)c1ccc2c(c1)OCO2	0	0	0	0	0	0	-	-	-
COc1ccccc1CNC(=O)CN(c1cccc([N+](=O)[O-])c1)S(C)(=O)=O	0	0	0	0	0	0	-	-	-
CC(C)(Oc1ccc(Cl)cc1)C(=O)OCc1nc2ccsc2c(=O)[nH]1	0	0	0	0	0	20	64	0	38
COc1ccccc1CCNC(=O)c1ccc(NC(=O)CC2SC(N3CCCC3)=NC2=O)cc1 (centres undefined)	0	0	0	0	0	0	-	-	-
O=S1(=O)CC(N2CCN(c3ncccn3)CC2)CN1Cc1ccc(F)cc1 (centres undefined)	0	0	-	-	0	0	-	-	-
O=c1c2cc(Br)ccc2[nH]c(=S)n1Cc1ccccn1	0	0	0	0	0	10	21	0	0
Cc1cc(C(=O)OCC(=O)NC(C)c2ccccc2)c(C)o1 (centres undefined)	0	0	0	0	0	0	-	-	-
O=S(=O)(Nc1ccccc1-c1ccccc1)c1ccccc1	0	0	0	0	0	0	-	-	-
NC(Cc1ccc(C(F)(F)F)cc1)c1csc(NC(=O)Nc2ccccc2Oc2ccccc2)n1 (centres undefined)	0	0	0	0	0	0	-	-	-
CCN(CC)CCn1c(=N)n(CCO)c2ccccc21	0	0	0	0	0	0	-	-	-
Cc1nn2c(N3CCN(C)CC3)cc(C(C)(C)C)nc2c1-c1ccccc1	0	0	0	0	0	0	-	-	-
COc1cc2c(cc1NC(=O)CSc1ccc(C)cc1)oc1ccccc12	0	0	0	0	0	0	-	-	-
O=C(OCc1cn([C@H]2CN(CC3CCCCC3)[C@@H](c3ccc(Cl)cc3)C[C@@H]2O)nn1)c1ccccc1	0	0	0	0	0	0	-	-	-
c1ccc2c3c([nH]c2c1)-c1[nH]ncc1CC3	0	0	0	0	0	16	19	0	22
SMILES	Exocytosis inh	ABCB6 inh 2	MC4R ag barr	MC4R antagonist	hiPSC survival	TbMetRS inhib	Tb MetRS conf	Jurkat tox	TbMetRS FP orth
Brc1ccc(-c2nnc3sc(CNCc4ccc5c(c4)OCO5)cn23)cc1	0	0	0	0	0	33	48	0	25
O=C(NCc1cc(Cl)cc(Cl)c1)c1ccc2nc(COCCO)[nH]c2c1	0	0	0	0	0	21	55	0	30
Cc1cc(/C=C(/C#N)c2nc3ccccc3[nH]2)c(C)n1-c1cc(C(=O)O)cc(C(=O)O)c1	0	0	0	0	0	5.8	37	0	0
Cc1ccc(N(CCC(=O)N2CCOCC2)S(=O)(=O)c2ccccc2)cc1	0	0	0	0	0	0	-	-	-
O=C(Cn1c(NCCO)nc2ccccc21)Nc1cccc(S(=O)(=O)N2CCCC2)c1	0	0	0	0	0	11	48	0	0
C[C@@H]1CN([C@H](C)CO)C(=O)CCCn2nncc2CO[C@H]1CN(C)C(=O)Nc1cccc2ccccc12	0	0	0	0	0	0	-	-	-
COC(=O)[C@@]1(Cc2ccc(F)cc2)[C@H]2c3cc(C(=O)N(C)C)n(Cc4ccc(S(C)(=O)=O)cc4)c3C[C@H]2CN1C(=O)c1ccccc1	0	0	-	-	0	0	-	-	-
COCOCCn1cc(CN2CCS(=O)(=O)N(Cc3ccc(-c4ccc(Cl)cc4)cc3)C(CC(C)C)C2=O)nn1 (centres undefined)	0	0	0	0	0	0	-	-	-
COc1ccc(OCC(O)CNC(=O)Nc2ccccc2)cc1 (centres undefined)	0	0	0	0	0	9.4	21	0	0
Cc1ccc(OS(=O)(=O)c2cn(C)c(=O)n(C)c2=O)cc1C	0	0	0	0	0	0	-	-	-
Cc1ccc2c(CN(C)Cc3ccc(Cl)cc3)cc(=O)oc2c1	0	0	0	0	0	0	-	-	-
COc1ccccc1N(CC(=O)NCCSCc1ccccc1)S(=O)(=O)c1ccccc1	0	0	0	0	0	0	-	-	-
C#Cc1ccc([C@@H]2C=C(C(=O)NCc3nc4ccccc4[nH]3)O[C@H](OCC)[C@H]2CCCO)cc1	0	0	0	0	0	28	51	0	33
CN1CCCN(C(=O)/C=C/c2ccc(Cl)cc2Cl)CC1	0	0	0	0	0	8.0	17	0	0
